# In the library only some 1.5% were active in any assay of this set; here they are far more common.
# Hsp70 act = transcriptional activators of Hsp70. activation, % at 10 µM. hit rate 0.04% among 200,000. HeLa Hsp70 promoter luciferase reporter, luminescence; scaled: vehicle 0, proteasome-inhibitor control 100%;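 active means activation above the mean across all tested compounds plus 3 SD, cutoff set per campaign, cut at about 5.5% in these data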;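 further: 100% = MG132 at 30 µM as the positive control and 0% = DMSO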
# Wee1 degr inh = blocks degradation of human Wee1 kinase | P30291 | HeLa Luc-Wee1K328M stability, luciferase luminescence; 100% = proteasome inhibitor MG132 effect | reporter increase, % at 5 µM | hit rate 1.2% among 220,000 | AID 1321;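 active means activation above the mean of all tested compounds plus 3 SD, set per screening run, cut at about 8.8% in these data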;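 further: cells exposed to compound for 20 h before luminescence read; 0% = DMSO alone and 100% = MG132 at 30 µM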
# Target sequence (P30291 whole entry K328M): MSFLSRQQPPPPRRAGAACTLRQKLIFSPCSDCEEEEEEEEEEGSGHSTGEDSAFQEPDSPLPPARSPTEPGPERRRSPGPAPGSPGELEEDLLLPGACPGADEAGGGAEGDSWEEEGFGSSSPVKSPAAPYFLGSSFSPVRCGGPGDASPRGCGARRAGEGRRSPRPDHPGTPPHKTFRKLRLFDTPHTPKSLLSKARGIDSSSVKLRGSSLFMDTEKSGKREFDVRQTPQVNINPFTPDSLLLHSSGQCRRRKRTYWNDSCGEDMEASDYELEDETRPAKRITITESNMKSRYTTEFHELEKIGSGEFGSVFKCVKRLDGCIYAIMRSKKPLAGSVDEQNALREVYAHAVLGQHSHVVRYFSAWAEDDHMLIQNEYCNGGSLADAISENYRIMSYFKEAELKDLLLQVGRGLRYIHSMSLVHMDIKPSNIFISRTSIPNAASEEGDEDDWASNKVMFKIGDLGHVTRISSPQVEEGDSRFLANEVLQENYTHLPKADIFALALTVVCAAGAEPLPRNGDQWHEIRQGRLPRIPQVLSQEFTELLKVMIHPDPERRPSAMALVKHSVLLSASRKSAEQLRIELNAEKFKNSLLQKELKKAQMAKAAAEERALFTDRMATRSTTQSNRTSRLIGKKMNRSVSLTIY
# m-calpain inh = blocks pig calpain II enzyme activity; purified calpain II, fluorogenic peptide substrate, 30 min; inhibition, % at 16 µM; hit rate 0.37% among 220,000; AID 1236;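 active means inhibition above about 50%, limit read from the data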
# Pf gamet viab = inhibitors of late stage P. falciparum gametocyte viability; hit rate 0.065% among 150,000; inhibition, % at 10.9 µM; P. falciparum stage V gametocytes, ATP luminescence, 24 h; AID 743093;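 active means inhibition above the mean plus 3 SD of compounds within the control limits, set per campaign, cut at about 38% in these data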;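 further: 0% = DMSO wells and 100% = medium only without gametocytes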
# MDM2 E3 inh = inhibitors of human Mdm2 E3 ubiquitin ligase. Q00987. cell-based MDM2 ubiquitination luciferase reporter, 2 h; 0 = plate control, 100 = twice control, blank-subtracted. signal enhancement, % at 5 µM. hit rate 0.11% among 210,000;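 active means signal enhancement of 30% or more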;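 further: luminescence tracks abundance of the self-degrading MDM2-luciferase fusion protein; higher signal means inhibition of MDM2 E3 ligase activity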
#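 test system = mammalian cells stably expressing self-ubiquitinating, self-degrading MDM2 E3–luciferase fusion | quantity = 2000 cells/well | incubation = cell settling 4 h, compound treatment 2 h, both 37 °C | signal = luminescence with SteadyLite reagent, 15 min at room temperature | evaluation = % enhancement relative to plate controls after blank subtraction | benchmarks = plate controls and plate blanks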
# Wee1 degr conf = confirmation of human Wee1 degradation inhibitors; shares compounds with Wee1 degr inh; activation, % at 5 µM; hit rate 4% among 1,100; HeLa Luc-Wee1K328M degradation, luminescence; vehicle 0%, proteasome-blocked wells 100%; in the data active means activation above about 8.9%
# * = called active by the depositor; · = no result given.
SMILES,Hsp70 act,Wee1 degr inh,m-calpain inh,Pf gamet viab,MDM2 E3 inh,Wee1 degr conf
N#CC(NC(=O)OCc1ccccc1)c1ccccc1 (stereo not given),·,·,·,7,·,·
CN(CC(O)COc1ccccc1F)C1CCCCC1 (stereo not given),0,11*,-19,3,2,1
CCCn1c(O)c(C=Nc2ccccc2)sc1=S,0,-2,-17,29,-5,·
BrC(/C=N/N1CCN(Cc2ccccc2)CC1)=C/c1ccccc1,·,23*,37,20,4,2
Cc1ccc2nc(-c3ccc(NC(=O)c4ccco4)cc3)[nH]c2c1,0,29*,-43,·,-21,8
O=C1C2=C(CCCC2)C(=O)N1c1cccc(OCCBr)c1,0,2,-4,0,7,·
C/C=C/C=C/C(=O)Nc1nccs1,0,11*,-38,3,-1,2
COc1cccc(C(=O)Nc2ccc(-c3nc4ccccc4o3)c(O)c2)c1,1,12*,-229,·,-7,2
O=C(N=C1SCC(=O)N1c1ccccc1Cl)c1ccco1,0,14*,-23,·,-21,5
CC(C)c1ccccc1NS(=O)(=O)N(C)C,0,1,18,·,-9,·
O=C(Cc1cccs1)NCCSc1c(-c2ccc(Cl)cc2)[nH]c2ccccc12,0,13*,4,·,·,2
CC(C)CC(=O)Nc1ccc(-c2nc3ccccc3c(=O)[nH]2)cc1,0,13*,10,4,-29,-1
C=C[C@@H](C)N(Cc1ccc(OC)cc1)S(=O)(=O)N(Cc1ccccc1)[C@H](C=C)C(C)C,·,·,·,-7,·,·
COc1cc(/C=N/n2nnnc2N)cc(Cl)c1OC,·,·,·,6,·,·
CCC(=O)Nc1ccc(-c2cc3ccccc3oc2=O)cc1,0,22*,-211,·,-10,6
COc1cc(C)ccc1OCCCOc1ccccc1Cl,0,6,-15,12,-2,·
CCOc1ccccc1C(=O)N[C@H](C(=O)Nc1nc2c(s1)CCCC2)C(C)C,0,1,11,0,-16,·
CC12COC3(C(=O)Nc4ccccc4)CC1CCC32C (stereo not given),0,-1,-10,·,-3,·
Cc1c(-c2ccccc2)cnc2c(C)cccc12,·,·,·,13,·,·
CCOC(=O)c1[nH]c2c(c1-c1ccccc1)C(=O)CC(c1ccc(OC)c(OC)c1)C2 (stereo not given),0,20*,8,·,·,1
O=c1cc(/C=C/c2ccccc2)oc2ccccc12,0,12*,-5,-2,-12,5
COc1ccc(C2c3ccc(O)cc3Oc3ncn(CCN4CCOCC4)c(=N)c32)cc1OC (stereo not given),·,0,19,19,-11,·
Cc1ccc(NC(=O)NCc2c(C)nn(C)c2C)cc1Cl,0,18*,4,-6,-1,4
Cc1nc(NC(=O)CSc2nnc(-c3ccc4c(c3)OCO4)o2)c(Cl)cc1Cl,0,11*,-6,·,-14,5
Cc1cnn(Cc2cccnc2)c1N,·,1,-15,7,·,·
SMILES,Hsp70 act,Wee1 degr inh,m-calpain inh,Pf gamet viab,MDM2 E3 inh,Wee1 degr conf
Cc1ccc(Oc2ccc(OCC(=O)NC(CC(C)C)C(=O)O)cc2)cc1 (stereo not given),0,14*,-18,-33,1,2
COc1ccc(C2CC(C(F)(F)F)n3ncc(C(=O)Nc4cccc(O)c4)c3N2)cc1OC (stereo not given),0,13*,2,·,-26,-3
O=C(CCNc1ccc(F)cc1)c1cccc([N+](=O)[O-])c1,0,2,14,·,6,·
CCn1c(O)c(C=Nc2ccccc2)oc1=S,0,14*,-29,-6,-3,0
O=C(c1ccc(Br)o1)N1CCc2ccccc21,0,13*,-26,·,-12,7
CCOC(=O)c1[nH]c(C)c(CN(C(C)=O)c2ccc(OCC)cc2)c1C,0,13*,12,12,-3,1
COc1cc(OC)cc(C(=O)Nc2nc3ccccc3[nH]2)c1,0,4,6,·,-9,·
CCCCNC(=O)C1CCCN(S(=O)(=O)c2c(C)noc2/C=C/c2cccs2)C1 (stereo not given),·,0,-5,-17,-7,·
COc1cc(C(=O)Nc2nc3ccccc3[nH]2)ccc1OC(F)F,·,12*,-3,-18,-15,6
